pIC50: −log10 of the molar value. Calls of active or inactive are those of the source. The rule behind the calls is not given here.
What was measured:
[1] = target: Leucine-rich repeat serine/threonine-protein kinase 2 (Homo sapiens, UniProt Q5S007); assay: Inhibition of full length LRRK2 (unknown origin) expressed in HEK293 cells assessed as reduction in S935 phosphorylation incubated for 90 mins by ELISA method; type: cell-based
[2] = AUC in rat at 5 mg/kg, po; type: ADME, organism-based; design: dose 5 mg/kg, route oral; conditions: plasma
[3] = Cmax in dog at 5 mg/kg, po; type: ADME, organism-based, Canis lupus familiaris; design: dose 5 mg/kg, route oral; conditions: in vivo
[4] = AUC in dog at 5 mg/kg, po; type: ADME, organism-based, Canis lupus familiaris; design: dose 5 mg/kg, route oral; conditions: plasma
[5] = Half life in dog at 5 mg/kg, po; type: ADME, organism-based, Canis lupus familiaris; design: dose 5 mg/kg, route oral; conditions: in vivo
[6] = Cmax in non-human primate at 5 mg/kg, po; type: ADME, organism-based; design: dose 5 mg/kg, route oral; conditions: monkey, in vivo
[7] = Tmax in non-human primate at 5 mg/kg, po; type: ADME, organism-based; design: dose 5 mg/kg, route oral; conditions: monkey, in vivo
[8] = tested on: Mus musculus; assay: Inhibition of LRRK2 […] mutant S1292 phosphorylation in BAC-transgenic mouse at 3 to 100 mg/kg, sc measured after 90 mins post dose; type: functional; conditions: dose mg/kg 3-100; route subcutaneous
Outline: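 Mice given compound subcutaneously in 10% NMP/20% SBECD vehicle: four-month-old C57BL/6J (wild type) or seven-month-old LRRK2 BAC-Tg G2019S. Tissues collected 90 min after dose. pS935, and pS1292 (custom antibody) in transgenic brain, read by Western blot of brain/kidney lysates against vehicle controls. Mean ± SEM.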

[9] = tested on: Mus musculus; assay: Potency index, ratio of IC50 for LRRK2 […] mutant […] phosphorylation in BAC-transgenic mouse at 3 to 100 mg/kg, sc to IC50 for wild type LRRK2 […] phosphorylation in BAC-transgenic C57BL/6J mouse brain at 3 to 100 mg/kg, sc; type: functional
Outline: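 Four-month-old C57BL/6J mice and seven-month-old LRRK2 BAC-transgenic G2019S mice received single subcutaneous doses. Vehicle was 10% NMP in 20% SBECD. Brain was collected 90 min after dosing and snap frozen. LRRK2 pS935 phosphorylation was measured in brain lysate. An unbound-drug IC50 was estimated from the dose–response in each strain.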

[10] = tested on: Rattus norvegicus; assay: Toxicity in Wistar Han rat assessed as changes in RBC parameters at 6 to 60 mg/kg, po bid for 14 days; type: organism-based; design: dose 6-60 mg/kg, route oral; conditions: in vivo, 336 h
Outline: (§1)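 Wistar Han rats (200–300 g, 8–11 weeks) dosed by oral gavage twice daily for 14 days. Vehicle: 10% propylene glycol/20% PEG400/70% methylcellulose solution. RBC parameters, electrolytes, food consumption, body weight, clinical chemistry and urinary biomarkers recorded.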

[11] = tested on: Rattus norvegicus; assay: Toxicity in Wistar Han rat assessed as changes in electrolytes levels at 6 to 60 mg/kg, po bid for 14 days; type: organism-based; design: dose 6-60 mg/kg, route oral; conditions: in vivo, 336 h; outline: as §1
[12] = tested on: Rattus norvegicus; assay: Toxicity in Wistar Han rat assessed as changes in food consumption at 6 to 60 mg/kg, po bid for 14 days; type: organism-based; design: dose 6-60 mg/kg, route oral; conditions: in vivo, 336 h; outline: as §1
[13] = tested on: Rattus norvegicus; assay: Toxicity in Wistar Han rat assessed as changes in clinical chemistry parameters at 6 to 60 mg/kg, po bid for 14 days; type: organism-based; design: dose 6-60 mg/kg, route oral; conditions: in vivo, 336 h; outline: as §1
[14] = tested on: Rattus norvegicus; assay: Toxicity in Wistar Han rat assessed as changes in lung parameters at 6 to 60 mg/kg, po bid for 14 days by H and E staining method; type: organism-based; design: dose 6-60 mg/kg, route oral; conditions: in vivo, 336 h
[15] = Drug coverage index, ratio fCmax in Wistar Han rat at 20 mg/kg, po bid for 14 days to IC50 for LRRK2 […] phosphorylation in Wistar Han rat brain at 6 to 60 mg/kg, po bid for 14 days; type: ADME, organism-based; conditions: in vivo, 336 h
Outline: (§2)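 Wistar Han rats (200–300 g, 8–11 weeks old) were dosed by oral gavage twice daily for 14 days. Vehicle was 10% propylene glycol/20% PEG400/70% 9.5% methocellulose.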

[16] = Drug coverage index, ratio fCmax in Wistar Han rat at 60 mg/kg, po bid for 14 days to IC50 for LRRK2 S395 phosphorylation in Wistar Han rat brain at 6 to 60 mg/kg, po bid for 14 days; type: ADME, organism-based; conditions: in vivo, 336 h; outline: as §2
[17] = tested on: Rattus norvegicus; assay: fAUC in Wistar Han rat at 6 mg/kg, po bid for 14 days; type: ADME, organism-based; design: dose 6 mg/kg, route oral; conditions: in vivo, 336 h
Outline: (§3)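 Wistar Han rats dosed orally twice daily in 10% propylene glycol/20% PEG400/methylcellulose vehicle. Unbound plasma exposure measured on days 1 and 11.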

[18] = tested on: Rattus norvegicus; assay: fAUC in Wistar Han rat at 20 mg/kg, po bid for 14 days; type: ADME, organism-based; design: dose 20 mg/kg, route oral; conditions: in vivo, 336 h; outline: as §3
[19] = target: Tyrosine-protein kinase JAK1 (Homo sapiens, UniProt P23458); assay: Inhibition of JAK1 (JH2 domain-pseudokinase) (unknown origin) at 1 uM
[20] = target: Tyrosine-protein kinase JAK2 (Homo sapiens, UniProt O60674); assay: Inhibition of JAK2 (JH1 domain-catalytic) (unknown origin) at 1 uM
[21] = target: T1, Tyrosine-protein kinase JAK3 (Homo sapiens) (UniProt P52333); assay: Inhibition of JAK3 (JH1 domain-catalytic) (unknown origin) at 1 uM
T1 sequence (whole entry): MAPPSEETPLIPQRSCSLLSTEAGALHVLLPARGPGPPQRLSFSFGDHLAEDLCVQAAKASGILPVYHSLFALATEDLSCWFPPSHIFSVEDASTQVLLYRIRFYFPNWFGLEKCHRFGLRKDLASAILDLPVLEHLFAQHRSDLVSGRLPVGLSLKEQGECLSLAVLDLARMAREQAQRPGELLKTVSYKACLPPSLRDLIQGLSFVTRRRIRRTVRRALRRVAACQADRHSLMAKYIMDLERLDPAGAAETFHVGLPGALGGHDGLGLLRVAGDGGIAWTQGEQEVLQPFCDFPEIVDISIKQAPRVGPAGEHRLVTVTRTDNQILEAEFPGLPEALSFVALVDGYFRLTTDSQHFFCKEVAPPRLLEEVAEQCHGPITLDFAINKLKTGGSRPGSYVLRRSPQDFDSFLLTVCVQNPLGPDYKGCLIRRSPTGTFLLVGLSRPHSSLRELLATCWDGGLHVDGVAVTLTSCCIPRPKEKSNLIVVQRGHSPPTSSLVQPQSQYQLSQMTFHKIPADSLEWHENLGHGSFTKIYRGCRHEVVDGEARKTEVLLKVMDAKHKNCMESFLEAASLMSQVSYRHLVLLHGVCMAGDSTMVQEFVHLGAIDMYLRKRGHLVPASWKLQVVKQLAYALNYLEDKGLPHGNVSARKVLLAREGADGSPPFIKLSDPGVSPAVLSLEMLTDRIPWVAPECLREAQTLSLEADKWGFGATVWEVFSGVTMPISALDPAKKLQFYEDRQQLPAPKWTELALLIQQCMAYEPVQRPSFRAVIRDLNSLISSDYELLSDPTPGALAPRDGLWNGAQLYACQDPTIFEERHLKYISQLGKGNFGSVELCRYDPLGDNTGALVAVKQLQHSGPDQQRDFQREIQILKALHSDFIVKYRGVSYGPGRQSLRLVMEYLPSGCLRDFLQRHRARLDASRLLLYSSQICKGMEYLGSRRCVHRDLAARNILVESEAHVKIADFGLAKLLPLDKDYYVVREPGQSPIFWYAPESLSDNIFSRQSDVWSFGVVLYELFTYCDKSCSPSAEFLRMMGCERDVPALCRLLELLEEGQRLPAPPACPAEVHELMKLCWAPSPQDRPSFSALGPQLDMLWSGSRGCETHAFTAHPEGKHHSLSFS

Tyrosine-protein kinase JAK2, sequence (O60674 whole entry, the tested form may be a part): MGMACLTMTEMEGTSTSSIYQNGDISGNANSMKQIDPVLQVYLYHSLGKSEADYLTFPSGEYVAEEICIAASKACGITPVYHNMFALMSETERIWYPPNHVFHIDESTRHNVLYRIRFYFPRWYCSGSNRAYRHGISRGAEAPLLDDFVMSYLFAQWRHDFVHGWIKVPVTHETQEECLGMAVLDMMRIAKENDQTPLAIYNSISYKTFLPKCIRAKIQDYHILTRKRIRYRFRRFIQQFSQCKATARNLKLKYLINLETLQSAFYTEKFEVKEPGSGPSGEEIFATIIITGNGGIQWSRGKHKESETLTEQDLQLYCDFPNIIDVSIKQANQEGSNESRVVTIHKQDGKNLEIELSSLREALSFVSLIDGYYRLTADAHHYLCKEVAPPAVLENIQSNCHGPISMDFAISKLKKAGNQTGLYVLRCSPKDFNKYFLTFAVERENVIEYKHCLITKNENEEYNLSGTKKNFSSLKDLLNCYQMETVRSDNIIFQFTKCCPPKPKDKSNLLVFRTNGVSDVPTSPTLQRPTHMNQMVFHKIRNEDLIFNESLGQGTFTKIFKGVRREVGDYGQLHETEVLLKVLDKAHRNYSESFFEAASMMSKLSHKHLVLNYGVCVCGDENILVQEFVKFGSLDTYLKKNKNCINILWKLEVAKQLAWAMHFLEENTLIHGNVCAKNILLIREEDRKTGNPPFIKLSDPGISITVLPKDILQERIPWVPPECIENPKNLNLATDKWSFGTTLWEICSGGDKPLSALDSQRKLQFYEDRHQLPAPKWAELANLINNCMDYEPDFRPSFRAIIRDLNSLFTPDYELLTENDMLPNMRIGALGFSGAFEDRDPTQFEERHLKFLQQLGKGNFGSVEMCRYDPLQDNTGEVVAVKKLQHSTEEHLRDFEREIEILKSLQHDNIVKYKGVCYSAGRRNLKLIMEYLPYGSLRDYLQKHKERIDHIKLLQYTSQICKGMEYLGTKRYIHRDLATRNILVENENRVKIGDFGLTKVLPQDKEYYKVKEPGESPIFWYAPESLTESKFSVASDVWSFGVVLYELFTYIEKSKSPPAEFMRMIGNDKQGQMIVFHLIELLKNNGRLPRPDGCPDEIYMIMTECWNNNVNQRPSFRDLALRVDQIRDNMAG
Tyrosine-protein kinase JAK1, sequence (P23458 whole entry, the tested form may be a part): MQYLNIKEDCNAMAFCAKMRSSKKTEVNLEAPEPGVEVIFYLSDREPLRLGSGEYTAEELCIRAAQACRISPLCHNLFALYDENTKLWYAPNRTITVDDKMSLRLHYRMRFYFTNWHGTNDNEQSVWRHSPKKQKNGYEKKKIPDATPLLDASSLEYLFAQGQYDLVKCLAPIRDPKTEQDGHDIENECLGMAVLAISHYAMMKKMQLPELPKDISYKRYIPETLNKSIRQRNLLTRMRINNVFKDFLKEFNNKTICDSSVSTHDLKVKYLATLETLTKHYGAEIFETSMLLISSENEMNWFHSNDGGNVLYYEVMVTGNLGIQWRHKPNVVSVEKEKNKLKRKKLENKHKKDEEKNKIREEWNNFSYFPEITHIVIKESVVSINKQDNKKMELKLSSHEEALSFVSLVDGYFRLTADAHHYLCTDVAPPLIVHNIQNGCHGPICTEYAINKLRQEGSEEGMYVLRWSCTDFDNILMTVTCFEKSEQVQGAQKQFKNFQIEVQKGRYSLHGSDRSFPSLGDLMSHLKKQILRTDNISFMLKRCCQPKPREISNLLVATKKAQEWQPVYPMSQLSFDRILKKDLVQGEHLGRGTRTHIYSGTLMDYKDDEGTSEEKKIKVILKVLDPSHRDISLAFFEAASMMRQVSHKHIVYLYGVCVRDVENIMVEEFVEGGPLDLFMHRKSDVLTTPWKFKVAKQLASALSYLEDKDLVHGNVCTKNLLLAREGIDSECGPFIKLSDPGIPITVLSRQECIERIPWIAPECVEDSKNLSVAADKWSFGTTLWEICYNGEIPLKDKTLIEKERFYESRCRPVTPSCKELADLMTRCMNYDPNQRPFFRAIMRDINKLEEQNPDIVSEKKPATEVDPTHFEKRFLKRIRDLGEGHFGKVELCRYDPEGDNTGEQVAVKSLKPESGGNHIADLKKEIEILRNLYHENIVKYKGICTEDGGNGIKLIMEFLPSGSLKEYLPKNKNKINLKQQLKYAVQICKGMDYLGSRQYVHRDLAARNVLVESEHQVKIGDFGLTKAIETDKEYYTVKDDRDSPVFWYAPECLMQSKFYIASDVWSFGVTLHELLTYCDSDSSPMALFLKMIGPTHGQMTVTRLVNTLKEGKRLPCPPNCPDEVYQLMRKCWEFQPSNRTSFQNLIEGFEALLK
Leucine-rich repeat serine/threonine-protein kinase 2, sequence (Q5S007 whole entry): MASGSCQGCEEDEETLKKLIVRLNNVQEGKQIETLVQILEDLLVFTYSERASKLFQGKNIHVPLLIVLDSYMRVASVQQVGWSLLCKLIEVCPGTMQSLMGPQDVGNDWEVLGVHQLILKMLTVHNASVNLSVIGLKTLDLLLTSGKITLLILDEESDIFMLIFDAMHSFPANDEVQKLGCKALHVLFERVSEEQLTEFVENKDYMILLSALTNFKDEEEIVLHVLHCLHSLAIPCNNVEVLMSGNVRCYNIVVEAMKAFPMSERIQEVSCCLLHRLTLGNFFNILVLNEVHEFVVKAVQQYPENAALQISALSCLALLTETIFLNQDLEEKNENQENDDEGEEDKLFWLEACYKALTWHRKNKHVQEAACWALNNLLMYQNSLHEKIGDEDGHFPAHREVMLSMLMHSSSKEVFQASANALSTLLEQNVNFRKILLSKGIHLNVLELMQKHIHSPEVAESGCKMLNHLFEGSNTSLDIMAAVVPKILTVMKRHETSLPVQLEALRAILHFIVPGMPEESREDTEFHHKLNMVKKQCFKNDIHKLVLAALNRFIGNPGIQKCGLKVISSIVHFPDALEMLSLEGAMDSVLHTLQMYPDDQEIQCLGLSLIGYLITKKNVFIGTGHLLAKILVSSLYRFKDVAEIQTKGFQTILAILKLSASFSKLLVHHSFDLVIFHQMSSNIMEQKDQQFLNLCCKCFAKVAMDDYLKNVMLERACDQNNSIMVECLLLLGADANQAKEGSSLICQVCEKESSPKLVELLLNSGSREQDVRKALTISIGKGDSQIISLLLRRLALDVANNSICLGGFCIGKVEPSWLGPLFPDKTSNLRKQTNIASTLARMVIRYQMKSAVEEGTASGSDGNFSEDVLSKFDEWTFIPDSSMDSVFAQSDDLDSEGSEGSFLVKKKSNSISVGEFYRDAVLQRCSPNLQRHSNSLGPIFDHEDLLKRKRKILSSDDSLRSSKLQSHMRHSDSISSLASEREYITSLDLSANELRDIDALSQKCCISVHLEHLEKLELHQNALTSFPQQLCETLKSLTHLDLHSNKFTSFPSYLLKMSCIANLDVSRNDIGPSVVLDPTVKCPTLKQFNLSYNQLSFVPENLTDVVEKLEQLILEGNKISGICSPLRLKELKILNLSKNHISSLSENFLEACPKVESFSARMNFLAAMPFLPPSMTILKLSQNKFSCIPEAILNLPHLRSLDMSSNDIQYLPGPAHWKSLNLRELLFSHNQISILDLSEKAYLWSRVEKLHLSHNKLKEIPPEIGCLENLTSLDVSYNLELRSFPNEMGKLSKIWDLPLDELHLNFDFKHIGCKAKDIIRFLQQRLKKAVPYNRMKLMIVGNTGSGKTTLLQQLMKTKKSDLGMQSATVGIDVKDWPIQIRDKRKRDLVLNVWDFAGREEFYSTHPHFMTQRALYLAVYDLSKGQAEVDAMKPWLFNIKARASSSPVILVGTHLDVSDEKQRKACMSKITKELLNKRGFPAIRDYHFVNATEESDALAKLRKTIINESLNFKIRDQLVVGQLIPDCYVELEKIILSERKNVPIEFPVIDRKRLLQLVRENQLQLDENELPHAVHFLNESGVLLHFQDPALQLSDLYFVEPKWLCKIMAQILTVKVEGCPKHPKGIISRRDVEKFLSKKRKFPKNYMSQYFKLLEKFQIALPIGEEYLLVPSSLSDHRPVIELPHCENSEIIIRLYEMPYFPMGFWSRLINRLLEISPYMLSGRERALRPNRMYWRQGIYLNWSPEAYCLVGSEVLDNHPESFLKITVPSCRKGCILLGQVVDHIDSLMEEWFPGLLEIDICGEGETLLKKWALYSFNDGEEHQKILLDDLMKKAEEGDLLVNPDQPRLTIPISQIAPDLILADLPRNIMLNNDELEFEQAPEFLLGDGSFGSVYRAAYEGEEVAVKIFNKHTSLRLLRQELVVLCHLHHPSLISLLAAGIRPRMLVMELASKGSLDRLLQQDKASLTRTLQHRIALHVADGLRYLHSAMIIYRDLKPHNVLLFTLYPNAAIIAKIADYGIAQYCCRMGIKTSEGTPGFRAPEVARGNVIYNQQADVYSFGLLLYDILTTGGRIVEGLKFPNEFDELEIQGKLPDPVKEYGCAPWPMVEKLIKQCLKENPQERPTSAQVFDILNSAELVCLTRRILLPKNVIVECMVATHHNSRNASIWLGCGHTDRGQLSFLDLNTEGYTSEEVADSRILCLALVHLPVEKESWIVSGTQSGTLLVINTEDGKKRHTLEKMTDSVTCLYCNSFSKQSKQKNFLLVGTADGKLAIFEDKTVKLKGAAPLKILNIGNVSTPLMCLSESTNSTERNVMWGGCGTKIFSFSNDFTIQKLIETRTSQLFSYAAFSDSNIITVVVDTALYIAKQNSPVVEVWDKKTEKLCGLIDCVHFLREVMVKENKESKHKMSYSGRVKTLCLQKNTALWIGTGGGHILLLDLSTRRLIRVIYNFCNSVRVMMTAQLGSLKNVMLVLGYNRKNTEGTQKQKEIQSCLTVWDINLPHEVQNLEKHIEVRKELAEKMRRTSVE

N#Cc1cccc(-c2c[nH]c3ncnc(N4CCOCC4)c23)c1 gave a pIC50 [1] of 7.60, an AUC [2] of 629 ng·h/mL and a Cmax [3] of 15 ng/mL. For the same compound, the AUC [4] was 10 ng·h/mL, the half-life [5] was 0.78 h and the Cmax [6] was 25 ng/mL. For the same compound, the Tmax [7] was 2 h, the fIC50 [8] was 21 nM and the “Ratio IC50” value [9] was 10. For the same compound, the Activity [10] was “Non-toxic”, the Activity [11] was “Non-toxic” and the Activity [12] was “Non-toxic”. The Activity [13] was “Non-toxic”, the Activity [14] was “Non-toxic” and the Ratio [15] was 25. The Ratio [16] was 70, the fAUC [17] was 0.843 µM·h and the fAUC [18] was 4.14 µM·h. The inhibition [19] was “inactive”, the inhibition [20] was “inactive” and the inhibition [21] was “inactive”.
